Measured values from ChEMBL document CHEMBL2021906, “A synthetic chalcone as a potent inducer of glutathione biosynthesis” (J Med Chem, 2012).
The source made the active and inactive calls. No cut-off for these calls is given here.

Columns and labels:
[1] = tested on: MCF7; experiment: Increase in intracellular GSH level in human MCF7 cells expressing antioxidant response element at 10 uM after 6 hrs by HPLC analysis relative to control; format: functional
How it was run: (§1)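 In 24-well plates, AREc32 cells were treated with 10 μM for 6 or 24 h. Cells were PBS-washed, sonicated, and acidified with meta-phosphoric acid (1% v/v final), then centrifuged. GSH in the supernatant was quantified by reverse-phase HPLC with electrochemical detection (pH 3 sodium phosphate/0.9% methanol mobile phase). Results are expressed as % of untreated control, n = 3.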

[2] = tested on: MCF7; experiment: Increase in intracellular GSH level in human MCF7 cells expressing antioxidant response element at 10 uM after 24 hrs by HPLC analysis relative to control; format: functional; how it was run: as §1
[3] = tested on: MCF7; experiment: Increase in intracellular GSH level in human MCF7 cells expressing antioxidant response element at 10 uM after 24 hrs by HPLC analysis in presence of GCL inhibitor buthionine sulfoximine; format: functional, cell-based
[4] = tested on: MCF7; experiment: Increase in intracellular GSH level in human MCF7 cells expressing antioxidant response element at 10 uM after 24 hrs by HPLC analysis; format: functional, cell-based; how it was run: as §1
[5] = tested on: MCF7; experiment: Increase in GCL holoenzyme formation in human MCF7 cells expressing antioxidant response element at 20 uM after 24 hrs by native-PAGE immunoblotting technique; format: functional, cell-based
[6] = tested on: MCF7; experiment: Increase in GCLM level in human MCF7 cells expressing antioxidant response element at 20 uM after 6 hrs by SDS-PAGE immunoblotting technique; format: functional, cell-based
How it was run: (§2)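 AREc32 cells in six-well plates were treated with 20 μM for 6 h, then PBS-washed, sonicated in PBS, and the cleared supernatant concentrated by evaporation. GCL holoenzyme was immunoblotted after native PAGE; GCLC and GCLM after SDS PAGE. α-GAPDH served as internal standard. The experiment was repeated once.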

[7] = tested on: MCF7; experiment: Increase in GCLC level in human MCF7 cells expressing antioxidant response element at 20 uM after 6 hrs by SDS-PAGE immunoblotting technique; format: functional, cell-based; how it was run: as §2
[8] = tested on: MCF7; experiment: Cytotoxicity against human MCF7 cells expressing antioxidant response element assessed as LDH release after 48 hrs; format: cell-based; conditions: MCF7, 48 h
How it was run: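 MCF-7/AREc32 cells (ARE-luciferase reporter line; DMEM low glucose, 10% FBS, pen/strep, Geneticin, 37 °C, 5% CO2) exposed to 0–60 μM for 48 h. LDH activity measured in medium and cell lysate via NADH consumption at 340 nm after pyruvate addition. Percent LDH release = supernatant/(supernatant + lysate) × 100. n = 3.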

[9] = tested on: MCF7; experiment: Increase in GCL holoenzyme formation in human MCF7 cells expressing antioxidant response element at 20 uM after 6 hrs by native-PAGE immunoblotting technique; format: functional, cell-based; how it was run: as §2
[10] = molecular target: T1, Nuclear factor erythroid 2-related factor 2 (Homo sapiens) (UniProt Q16236); experiment: Induction of Nrf2 transcriptional activity in human MCF7 cells antioxidant response element at 5 uM after 18 hrs by luciferase reporter gene assay relative to 2,5-DHC; format: cell-based
T1 sequence (whole entry): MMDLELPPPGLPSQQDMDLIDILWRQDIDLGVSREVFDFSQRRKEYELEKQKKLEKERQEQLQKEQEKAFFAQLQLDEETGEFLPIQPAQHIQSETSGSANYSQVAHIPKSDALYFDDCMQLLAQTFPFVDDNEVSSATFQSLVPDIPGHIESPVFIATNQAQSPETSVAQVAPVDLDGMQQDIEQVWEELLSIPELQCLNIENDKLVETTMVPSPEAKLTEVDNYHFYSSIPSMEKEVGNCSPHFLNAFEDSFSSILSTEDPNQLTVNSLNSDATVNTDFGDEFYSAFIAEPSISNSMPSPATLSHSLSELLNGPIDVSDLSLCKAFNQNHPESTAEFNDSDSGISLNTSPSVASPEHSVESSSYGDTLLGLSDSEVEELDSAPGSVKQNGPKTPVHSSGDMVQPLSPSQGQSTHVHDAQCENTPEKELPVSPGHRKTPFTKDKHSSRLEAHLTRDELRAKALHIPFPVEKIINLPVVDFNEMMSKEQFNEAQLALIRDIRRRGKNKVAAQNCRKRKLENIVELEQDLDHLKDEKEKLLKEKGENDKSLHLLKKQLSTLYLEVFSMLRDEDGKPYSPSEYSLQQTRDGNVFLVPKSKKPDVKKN
How it was run: (§3)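 AREc32 cells (stable ARE-driven firefly luciferase) grown in 12-well plates to ~60% confluence were exposed to 5 μM for 18 h, alongside sulforaphane or tBHQ at 5 μM. Cells were lysed and centrifuged, and luciferase activity was read on a luminometer using an enhanced luciferase kit. n = 4.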

[11] = molecular target: T1, Nuclear factor erythroid 2-related factor 2 (Homo sapiens); experiment: Induction of Nrf2 transcriptional activity in human MCF7 cells antioxidant response element at 5 uM after 18 hrs by luciferase reporter gene assay relative to sulforaphane; format: cell-based; how it was run: as §3
[12] = tested on: MCF7; experiment: Increase in intracellular GSH level in human MCF7 cells expressing antioxidant response element at 10 uM after 24 hrs in presence of JNK inhibitor SP600125; format: functional, cell-based
How it was run: (§4)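 AREc32 cells received 10 μM for 24 h along with 20 μM buthionine sulfoximine, SP600125, SB203580 or MnTDE-1,3-IP5+. Intracellular GSH was measured by HPLC with electrochemical detection after sonication and meta-phosphoric acid extraction. n = 3, with group differences tested at P < 0.05.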

[13] = molecular target: T1, Nuclear factor erythroid 2-related factor 2 (Homo sapiens); experiment: Induction of Nrf2 transcriptional activity in human MCF7 cells antioxidant response element at 5 uM after 18 hrs by luciferase reporter gene assay in presence of catalytic antioxidant MnTDE-1,3-IP5+; format: cell-based
[14] = molecular target: T1, Nuclear factor erythroid 2-related factor 2 (Homo sapiens); experiment: Induction of Nrf2 transcriptional activity in human MCF7 cells antioxidant response element at 5 uM after 18 hrs by luciferase reporter gene assay in presence of JNK inhibitor SP600125; format: cell-based
[15] = tested on: MCF7; experiment: Increase in intracellular GSH level in human MCF7 cells expressing antioxidant response element at 10 uM after 24 hrs in presence of p38 MAPK inhibitor SB203580; format: functional, cell-based; how it was run: as §4
[16] = tested on: MCF7; experiment: Increase in intracellular GSH level in human MCF7 cells expressing antioxidant response element at 10 uM after 24 hrs in presence of catalytic antioxidant MnTDE-1,3IP5+; format: functional, cell-based; how it was run: as §4
[17] = molecular target: T1, Nuclear factor erythroid 2-related factor 2 (Homo sapiens); experiment: Induction of Nrf2 transcriptional activity in human MCF7 cells antioxidant response element at 5 uM after 18 hrs by luciferase reporter gene assay in presence of p38 MAPK inhibitor SB203580; format: cell-based
[18] = molecular target: T1, Nuclear factor erythroid 2-related factor 2 (Homo sapiens); experiment: Induction of Nrf2 transcriptional activity in human MCF7 cells antioxidant response element at 5 uM after 18 hrs by luciferase reporter gene assay relative to tert-butylhydroquinone; format: cell-based; how it was run: as §3

| SMILES | Activity [1] | Activity [2] | further results |
| --- | --- | --- | --- |
| COc1cccc(OC)c1C(=O)/C=C/c1cccc(F)c1 | 82% | 171% |  |
| COc1cccc(OC)c1/C=C/C(=O)c1c(Cl)cccc1Cl | 93% | 120% |  |
| O=C(/C=C/c1c(Cl)cccc1Cl)c1ccccc1O | 108% | 180% |  |
| COc1cc(OC)c(C(=O)/C=C/c2c(F)cccc2F)c(OC)c1 | 118% | 223% |  |
| COc1cccc(OC)c1C(=O)/C=C/c1ccccc1 | 87% | 158% |  |
| COc1cc(OC)c(C(=O)/C=C/c2c(Cl)cc(Cl)cc2Cl)c(OC)c1 | 119% | 246% |  |
| COc1cc(O)c(C(=O)/C=C/c2c(Cl)cccc2Cl)c(OC)c1 | 119% | 250% |  |
| COc1cccc(OC)c1C(=O)/C=C/c1ccccc1[N+](=O)[O-] | 106% | 204% |  |
| COc1cccc(OC)c1C(=O)/C=C/c1ccccc1F | 103% | 195% |  |
| COc1ccc(C(=O)/C=C/c2cccc(F)c2)c(OC)c1 | 78% | 173% |  |
| C[S+]([O-])CCCCN=C=S (racemic) |  |  | Activity [3]: inactive; Activity [4]: Active |
| COc1ccc(C(=O)/C=C/c2cc(OC)ccc2OC)c(O)c1 | 100% | 153% |  |
| O=C(/C=C/c1ccccc1)c1ccccc1 [CHALCONE] | 103% | 115% |  |
| O=C(/C=C/c1ccccc1)c1cc(O)ccc1O | 82% | 177% | Activity [3]: inactive; Activity [5]: inactive; Activity [6]: inactive; Activity [7]: inactive; IC50 [8]: 33 µM; Activity [9]: Active |
| COc1ccc(C(=O)/C=C/c2cccc(OC)c2OC)c(O)c1 | 100% | 174% |  |
| COc1cccc(OC)c1C(=O)/C=C/c1c(Cl)cccc1Cl | 122% | 256% |  |

| SMILES | Activity [1] | Activity [2] | further results |
| --- | --- | --- | --- |
| COc1cc(OC)c(C(=O)/C=C/c2ccccc2)c(OC)c1 | 91% | 209% |  |
| COc1cc(O)c(C(=O)/C=C/c2ccccc2)c(OC)c1 [FLAVOKAWAIN B] | 101% | 191% |  |
| COc1cccc(O)c1C(=O)/C=C/c1c(Cl)cccc1Cl | 88% | 183% |  |
| COc1cccc(OC)c1C(=O)/C=C/c1ccccc1Cl | 105% | 211% |  |
| COc1cc(O)c(C(=O)/C=C/c2ccccc2Cl)c(OC)c1 | 107% | 299% | Ratio [10]: 4; Ratio [11]: 4; Activity [12]: Active; Activity [3]: inactive; Activity [13]: inactive; Activity [14]: inactive; Activity [6]: inactive; Activity [4]: Active; Activity [7]: inactive; Activity [15]: Active; Activity [16]: Active; IC50 [8]: 25 µM; Activity [9]: Active; Activity [17]: Active; Ratio [18]: 10 |
| COc1cc(O)c(C(=O)/C=C/c2c(F)cccc2F)c(OC)c1 | 135% | 226% |  |
| COc1cccc(OC)c1/C=C/C(=O)c1ccccc1 | 111% | 189% |  |
| COc1cc(OC)c(/C=C/C(=O)c2ccc(Cl)c(Cl)c2)c(OC)c1 | 98% | 88% |  |
| CC(C)(C)c1cc(O)ccc1O |  |  | Activity [3]: inactive; Activity [4]: Active |
| COc1ccc(C(=O)/C=C/c2c(OC)cccc2OC)c(O)c1 | 90% | 231% |  |
| COc1cccc(OC)c1C(=O)/C=C/c1ccc(F)cc1F | 104% | 182% |  |
| COc1cccc(OC)c1C(=O)/C=C/c1cccc(Cl)c1 | 88% | 165% |  |
| COc1ccc(C(=O)/C=C/c2c(Cl)cccc2Cl)c(O)c1 | 107% | 193% |  |
| COc1ccc(C(=O)/C=C/c2c(OC)cc(OC)cc2OC)c(O)c1 | 91% | 104% | Activity [3]: inactive |
| COc1ccc(C(=O)/C=C/c2ccc(OC)cc2OC)c(O)c1 | 114% | 160% |  |
| COc1ccc(C(=O)/C=C/c2ccccc2Cl)c(OC)c1 | 109% | 232% |  |
